According to ChEMBL document CHEMBL4118248, “Small Molecule Proprotein Convertase Subtilisin/Kexin Type 9 (PCSK9) Inhibitors: Hit to Lead Optimization of Systemic Agents” (J Med Chem, 2018):

Key:
[1] = Intrinsic clearance in human liver microsomes; assay type: ADME, microsome; details: read-out: CLH
80S Ribosome [2] = assay: Binding affinity to 80S ribosome in human HuH7 cells harboring pCMV-truncated human PCSK9 (1 to 152 residues)-proLuc assessed as inhibition of PCSK9 mRNA translation after overnight incubation by luciferase reporter gene assay; assay type: cell-based; details: huh-7
Procedure, shortened: (§1)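 Huh7 cells stably carry human PCSK9 prodomain (aa 1-152) fused to firefly luciferase (aa 2-550) in pcDNA3.1, kept under 900 µg/mL Geneticin. Plated 10,000/well in phenol red-free DMEM/10% FBS and left 4 h, then compound added (top final 20 µM, 0.5% DMSO). Incubated overnight at 37 °C, luminescence read with SteadyGlo.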

Bone marrow cell = assay: Cytotoxicity against rat bone marrow cells assessed as reduction in cell viability after 72 hrs by CellTiter-Glo assay; assay type: cell-based
[3] = target: T1, Voltage-gated inwardly rectifying potassium channel KCNH2 (Homo sapiens, UniProt Q12809); assay: Inhibition of dofetilide binding to human ERG by fluorescence polarization assay
T1 sequence (Q12809 whole entry): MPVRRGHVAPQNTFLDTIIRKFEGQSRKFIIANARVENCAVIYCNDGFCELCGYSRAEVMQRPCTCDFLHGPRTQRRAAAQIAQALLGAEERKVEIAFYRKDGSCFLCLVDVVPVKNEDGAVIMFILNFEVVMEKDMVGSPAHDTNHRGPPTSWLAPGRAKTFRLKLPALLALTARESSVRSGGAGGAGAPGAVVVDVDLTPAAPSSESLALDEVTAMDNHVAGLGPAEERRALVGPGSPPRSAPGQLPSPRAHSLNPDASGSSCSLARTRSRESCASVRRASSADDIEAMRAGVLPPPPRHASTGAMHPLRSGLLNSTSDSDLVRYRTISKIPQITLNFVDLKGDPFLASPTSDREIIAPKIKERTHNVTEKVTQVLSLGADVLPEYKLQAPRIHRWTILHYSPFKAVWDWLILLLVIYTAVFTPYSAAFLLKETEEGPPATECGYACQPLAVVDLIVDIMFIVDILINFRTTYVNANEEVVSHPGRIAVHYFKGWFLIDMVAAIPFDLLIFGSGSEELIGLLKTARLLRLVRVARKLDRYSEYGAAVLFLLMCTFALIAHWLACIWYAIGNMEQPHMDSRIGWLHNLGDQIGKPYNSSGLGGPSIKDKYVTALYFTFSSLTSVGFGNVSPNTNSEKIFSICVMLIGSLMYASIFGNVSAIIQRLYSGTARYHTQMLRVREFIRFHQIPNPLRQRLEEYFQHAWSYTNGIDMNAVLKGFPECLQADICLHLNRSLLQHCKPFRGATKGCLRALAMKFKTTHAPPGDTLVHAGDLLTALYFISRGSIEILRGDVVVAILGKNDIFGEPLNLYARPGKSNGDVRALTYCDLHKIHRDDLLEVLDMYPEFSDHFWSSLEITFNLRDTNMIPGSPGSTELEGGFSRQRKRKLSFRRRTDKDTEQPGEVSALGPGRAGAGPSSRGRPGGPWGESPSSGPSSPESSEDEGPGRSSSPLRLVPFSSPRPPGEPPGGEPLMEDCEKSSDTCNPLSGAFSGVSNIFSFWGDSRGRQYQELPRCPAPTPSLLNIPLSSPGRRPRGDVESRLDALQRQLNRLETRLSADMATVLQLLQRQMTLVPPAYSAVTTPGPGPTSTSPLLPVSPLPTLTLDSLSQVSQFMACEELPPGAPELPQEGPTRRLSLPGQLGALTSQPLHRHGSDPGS

[4] = Intrinsic clearance in rat liver microsomes; assay type: ADME, microsome; details: read-out: CLH
[5] = Selectivity index, ratio of IC50 for cytotoxicity against rat bone marrow cells to IC50 for 80S ribosome in human HuH7 cells harboring pCMV-truncated human PCSK9 (1 to 152 residues)-proLuc; assay type: toxicity, cell-based; details: read-out: Ratio IC50
[6] = Lipophilicity, log D of the compound by shake flask method; assay type: physicochemical; details: octanol/water
Procedure, shortened: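 LogD measured by the shake-flask method.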

80S Ribosome [7] = assay: Binding affinity to 80S ribosome in human HuH7 cells assessed as inhibition of PCSK9 mRNA translation after overnight incubation by ELISA; assay type: cell-based; details: huh-7
Procedure, shortened: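 Huh7 cells kept in high-glucose DMEM, 10% BSA-free FBS, 2 mM L-glutamine, pen/strep at 37 °C, 5% CO2. Plated 7,500/well with compound or vehicle and incubated overnight (16-20 h). Secreted PCSK9 in the medium read by AlphaLISA: two antibodies to different mature-PCSK9 epitopes, biotinylated antibody 3 nM final, acceptor beads 10 µg/mL, 0.5 h rt; streptavidin donor beads 40 µg/mL, 1 h rt.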

Rattus norvegicus [8] = assay: In vivo drugmetabolism in rat assessed as (R)-N-(3-Chloropyridin-2-yl)-4-(6-(methylamino)pyrazin-2-yl)-N-(piperidin-3-yl)benzamide formation; assay type: ADME, organism-based
Rhesus monkey = assay: In vivo drugmetabolism in non-human primate assessed as (R)-N-(3-Chloropyridin-2-yl)-4-(6-(methylamino)pyrazin-2-yl)-N-(piperidin-3-yl)benzamide formation; assay type: ADME, organism-based, Macaca mulatta
[9] = target: T1, Voltage-gated inwardly rectifying potassium channel KCNH2; assay: Inhibition of human ERG by patch clamp method
[10] = target: T2, 80S Ribosome (Homo sapiens) (UniProt P08865+P42677+P62753+P15880+P23396+P61247+P62701+P22090+P46782+P62081+P62241+P46781+P46783+P62280+P25398+P62277+P62263+P62841+P62244+P62249+P08708+P62269+P39019+P60866+P63220+P62266+P62847+P62851+P62854+P62979+P62857+P62273+P62861+P39023+P36578+P46777+Q02878+P18124+P62424+P62917+P32969+P27635+P62906+P62913+P30050+P26373+P40429+P50914+P61313+P18621+Q07020+Q02543+P84098+P46778+P35268+P62829+P62750+P83731+P61254+P61353+P46776+P46779+P47914+P62888+P62899+P62910+P49207+P42766+P18077+Q9Y3U8+P83881+P61927+P61513+P63173+P62891+P62945+P05388+P05386); assay: Binding affinity to 80S ribosome in human HuH7 cells harboring pCMV-truncated human PCSK9 (1 to 152 residues)-proLuc assessed as inhibition of PCSK9 mRNA translation at 20 uM after overnight incubation by luciferase reporter gene assay relative to control; assay type: cell-based; details: Huh-7; procedure, shortened: as §1
Rattus norvegicus [11] = assay: Toxicity in Crl:CD(SD) rat assessed as discolored/mottled liver at 50 mg/kg/day, po daily via gavage for 14 days measured on day 15 post last dose; assay type: organism-based; details: in vivo, 336 h
Procedure, shortened: (§2)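 Male rats, 5 per group, given vehicle or compound at 50 mg/kg/day by oral gavage for 14 days. Mortality, clinical signs and hematology monitored throughout. Necropsy on day 15 with microscopy of bone marrow, ileum, duodenum, jejunum and liver. Toxicokinetics at 1, 3, 6 and 24 h post-dose on day 14.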

[12] = target: T2, 80S Ribosome (Homo sapiens); assay: Binding affinity to 80S ribosome in human HuH7 cells assessed as inhibition of PCSK9 mRNA translation at 20 uM after overnight incubation by ELISA relative to control; assay type: cell-based; details: Huh-7
Rattus norvegicus [13] = assay: Toxicity in Crl:CD(SD) rat assessed as single cell necrosis in crypt cells in ileum at 50 mg/kg/day, po daily via gavage for 14 days measured on day 15 post last dose; assay type: organism-based; details: in vivo, 336 h
CYP2D6 = CYP2D6 (Homo sapiens, UniProt P10635); assay: Inhibition of CYP2D6 (unknown origin) at 3 uM relative to control; assay type: ADME
CYP2D6, sequence (P10635 whole entry): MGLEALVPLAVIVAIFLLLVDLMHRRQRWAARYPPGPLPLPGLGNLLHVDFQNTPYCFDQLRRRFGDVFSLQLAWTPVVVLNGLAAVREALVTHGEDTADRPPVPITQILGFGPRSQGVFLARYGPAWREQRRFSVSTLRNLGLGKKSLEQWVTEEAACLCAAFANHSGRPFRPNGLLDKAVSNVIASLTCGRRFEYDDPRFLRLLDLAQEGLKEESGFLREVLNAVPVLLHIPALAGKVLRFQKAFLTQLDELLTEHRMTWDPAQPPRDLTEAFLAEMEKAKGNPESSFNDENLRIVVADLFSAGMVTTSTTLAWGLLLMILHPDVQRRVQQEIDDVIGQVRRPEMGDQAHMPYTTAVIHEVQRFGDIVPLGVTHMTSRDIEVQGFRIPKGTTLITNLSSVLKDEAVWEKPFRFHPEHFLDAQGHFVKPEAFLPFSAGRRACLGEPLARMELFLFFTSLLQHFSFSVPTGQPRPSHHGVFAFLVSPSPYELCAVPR
Procedure, shortened: (§3)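 Inhibition of CYP1A2, 2D6, 2C9 and 3A4 reported as IC50, or as percent inhibition at 3 µM.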

CYP3A4 = CYP3A4 (Homo sapiens, UniProt P08684); assay: Inhibition of CYP3A4 (unknown origin) at 3 uM relative to control; assay type: ADME; procedure, shortened: as §3
CYP3A4, sequence (P08684 whole entry): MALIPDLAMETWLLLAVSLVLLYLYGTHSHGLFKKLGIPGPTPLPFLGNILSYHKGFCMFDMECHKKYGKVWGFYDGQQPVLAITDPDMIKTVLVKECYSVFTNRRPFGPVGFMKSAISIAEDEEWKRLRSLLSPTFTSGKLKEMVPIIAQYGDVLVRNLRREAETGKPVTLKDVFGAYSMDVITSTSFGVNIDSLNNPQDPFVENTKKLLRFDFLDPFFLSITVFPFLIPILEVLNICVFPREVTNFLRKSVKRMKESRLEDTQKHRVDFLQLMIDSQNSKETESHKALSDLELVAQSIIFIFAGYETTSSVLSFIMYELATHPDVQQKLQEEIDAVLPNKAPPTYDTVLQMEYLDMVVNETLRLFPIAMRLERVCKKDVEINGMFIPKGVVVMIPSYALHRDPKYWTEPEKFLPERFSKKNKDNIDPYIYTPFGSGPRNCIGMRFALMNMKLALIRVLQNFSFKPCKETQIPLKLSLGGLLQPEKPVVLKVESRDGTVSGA

[14] = Apparent permeability in RRCK cells; assay type: ADME, cell-based, Canis lupus familiaris, MDCKII-LE; details: dog, MDCK
Procedure, shortened: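 Passive permeability measured in RRCK cells, a modified Madin-Darby canine kidney line; Papp reported in 10^-6 cm/s.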

CYP2C9 = CYP2C9 (Homo sapiens, UniProt P11712); assay: Inhibition of CYP2C9 (unknown origin) at 3 uM relative to control; assay type: ADME; procedure, shortened: as §3
CYP2C9, sequence (P11712 whole entry): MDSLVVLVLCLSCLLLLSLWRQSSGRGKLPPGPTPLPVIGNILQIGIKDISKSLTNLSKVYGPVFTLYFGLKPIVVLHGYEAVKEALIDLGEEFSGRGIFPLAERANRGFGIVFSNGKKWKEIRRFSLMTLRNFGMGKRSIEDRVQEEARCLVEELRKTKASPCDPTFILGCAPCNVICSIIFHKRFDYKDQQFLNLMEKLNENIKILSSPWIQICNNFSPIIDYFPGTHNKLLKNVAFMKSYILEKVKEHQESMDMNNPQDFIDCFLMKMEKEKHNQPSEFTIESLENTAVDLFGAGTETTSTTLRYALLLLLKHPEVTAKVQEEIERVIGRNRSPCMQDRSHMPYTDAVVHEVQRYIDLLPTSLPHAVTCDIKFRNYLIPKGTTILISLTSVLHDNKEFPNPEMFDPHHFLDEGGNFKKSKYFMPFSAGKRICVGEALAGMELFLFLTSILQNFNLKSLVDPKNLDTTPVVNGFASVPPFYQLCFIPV

CYP1A2 = target: T3, CYP1A2 (Homo sapiens, UniProt P05177); assay: Inhibition of CYP1A2 (unknown origin) at 3 uM relative to control; assay type: ADME; procedure, shortened: as §3
T3 sequence (P05177 whole entry): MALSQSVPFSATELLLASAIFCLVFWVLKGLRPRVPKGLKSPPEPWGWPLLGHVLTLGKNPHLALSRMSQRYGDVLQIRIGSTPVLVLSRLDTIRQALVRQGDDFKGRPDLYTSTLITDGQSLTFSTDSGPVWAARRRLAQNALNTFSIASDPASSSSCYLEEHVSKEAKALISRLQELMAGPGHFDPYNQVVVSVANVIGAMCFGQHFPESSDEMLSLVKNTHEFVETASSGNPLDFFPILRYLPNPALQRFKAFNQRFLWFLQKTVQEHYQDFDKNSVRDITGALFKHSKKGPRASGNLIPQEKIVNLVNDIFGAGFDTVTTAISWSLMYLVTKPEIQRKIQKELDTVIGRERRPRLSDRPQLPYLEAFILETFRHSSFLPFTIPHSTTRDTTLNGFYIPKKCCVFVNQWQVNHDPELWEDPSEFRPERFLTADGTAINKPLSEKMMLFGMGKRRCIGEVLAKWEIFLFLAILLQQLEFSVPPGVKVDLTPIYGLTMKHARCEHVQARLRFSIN

Rattus norvegicus [15] = assay: Toxicity in Crl:CD(SD) rat assessed as hepatocyte vacuolation at 50 mg/kg/day, po daily via gavage for 14 days measured on day 15 post last dose; assay type: organism-based; details: in vivo, 336 h; procedure, shortened: as §2
Cytochrome P450 1A2 = target: T4, Cytochrome P450 1A2 (Homo sapiens, UniProt P05177); assay: Inhibition of CYP1A2 (unknown origin); assay type: ADME; procedure, shortened: as §3
T4 sequence (P05177 whole entry): T3 sequence (P05177 whole entry)

[16] = Fraction unbound in rat plasma; assay type: ADME, cell-free
Procedure, shortened: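 Unbound fraction measured in rat plasma.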

Cytochrome P450 2D6 = Cytochrome P450 2D6 (Homo sapiens, UniProt P10635); assay: Inhibition of CYP2D6 (unknown origin); assay type: ADME; procedure, shortened: as §3
Cytochrome P450 2D6, sequence (P10635 whole entry): as the sequence (P10635 whole entry) above

[17] = Permeability from basolateral to apical side in MDCK cells harboring MDR1; assay type: ADME, cell-based, Canis lupus familiaris; details: dog, read-out: permeability
Procedure, shortened: (§4)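 Bidirectional permeability across MDR1-transfected MDCK monolayers, apical-to-basolateral and basolateral-to-apical; Papp reported in 10^-6 cm/s.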

Cytochrome P450 2C9 = Cytochrome P450 2C9 (Homo sapiens, UniProt P11712); assay: Inhibition of CYP2C9 (unknown origin); assay type: ADME; procedure, shortened: as §3
Cytochrome P450 2C9, sequence (P11712 whole entry): as the sequence (P11712 whole entry) above

Cytochrome P450 3A4 = Cytochrome P450 3A4 (Homo sapiens, UniProt P08684); assay: Inhibition of CYP3A4 (unknown origin); assay type: ADME; procedure, shortened: as §3
Cytochrome P450 3A4, sequence (P08684 whole entry): as the sequence (P08684 whole entry) above

[18] = Permeability from apical to basolateral side in MDCK cells harboring MDR1; assay type: ADME, cell-based, Canis lupus familiaris; details: dog, read-out: permeability; procedure, shortened: as §4

SMILES	microsomal CLint [1]	IC50 (80S Ribosome [2])	IC50 (Bone marrow cell)	Ki [3]	microsomal CLint [4]	logD [6]	IC50 (80S Ribosome [7])	further results
Cc1ccc2nnn(-c3ccc(C(=O)N(c4ncccc4Cl)[C@@H]4CCCNC4)cc3)c2n1	9 µL/min/mg	0.45 µM	1 µM	34 µM	38.5 µL/min/mg	1.2	0.9 µM	selectivity ratio [5]: 2
Cn1cc(-c2ccc(C(=O)N(c3nccc4ccccc34)[C@@H]3CCCNC3)cc2)cn1	13.3 µL/min/mg	1.06 µM	2.9 µM	16 µM	–	0.9	2.38 µM	–
CN(C)c1cncc(-c2ccc(C(=O)N(c3ncccc3Cl)[C@@H]3CCCNC3)cc2)n1	18.2 µL/min/mg	–	30.1 µM	14.1 µM	–	1.37	2.97 µM	Drug metabolism (Rattus norvegicus [8]): Metabolite_Detected; Drug metabolism (Rhesus monkey): Metabolite_Notdetected; IC50 [9]: 43.2 µM
CNc1cncc(-c2ccc(C(=O)N(c3ncccc3Cl)[C@@H]3CCCNC3)cc2)n1	8.7 µL/min/mg	–	19.6 µM	38.4 µM	–	1.07	3.08 µM	–
O=C(c1ccc(-n2nnc3cccnc32)cc1)N(c1ncccc1Cl)[C@H]1CCCNC1	–	–	> 20 µM	–	–	–	–	inhibition [10]: 61%; Activity (Rattus norvegicus [11]): Toxic; inhibition [12]: 24%; Activity (Rattus norvegicus [13]): Non-Toxic
COc1ccc(CCC(=O)N(c2nccc3ccccc23)[C@@H]2CCCNC2)cc1	20.6 µL/min/mg	2.63 µM	> 20 µM	13 µM	> 510 µL/min/mg	1.1	8.37 µM	inhibition at 3 µM (CYP2D6): < 20%; inhibition at 3 µM (CYP3A4): < 20%; Papp [14]: 5.4 ×10⁻⁶ cm/s; inhibition at 3 µM (CYP2C9): < 20%; inhibition at 3 µM (CYP1A2): < 20%
Cc1cnc2c(c1)nnn2-c1ccc(C(=O)N(c2ncccc2Cl)[C@@H]2CCCNC2)cc1	8.8 µL/min/mg	0.41 µM	> 19.7 µM	3.3 µM	16.5 µL/min/mg	1.2	0.78 µM	Activity (Rattus norvegicus [11]): Toxic; Activity (Rattus norvegicus [15]): Toxic; Activity (Rattus norvegicus [13]): Non-Toxic
O=C(c1ccc(-c2cnn3cccnc23)cc1)N(c1nccc2ccccc12)[C@@H]1CCCNC1	14.5 µL/min/mg	0.69 µM	1.4 µM	5.4 µM	31.2 µL/min/mg	1.1	1.29 µM	–
O=C(c1ccc(-c2ccccc2)cc1)N(c1nccc2ccccc12)[C@@H]1CCCNC1	10.7 µL/min/mg	–	–	2.2 µM	57.7 µL/min/mg	2.5	–	inhibition [10]: 54%; inhibition [12]: 39%
O=C(c1ccc(-n2nnc3cccnc32)nc1)N(c1ncccc1Cl)[C@@H]1CCCNC1	< 8 µL/min/mg	4.1 µM	–	12.7 µM	14.7 µL/min/mg	0.1	9.24 µM	–
O=C(c1ccc(-n2nnc3cccnc32)cc1)N(c1nccc2ccccc12)[C@@H]1CCCNC1	21.8 µL/min/mg	0.39 µM	–	15.8 µM	–	1.4	0.9 µM	–
O=C(c1ccc(-c2cnccn2)cc1)N(c1nccc2ccccc12)[C@@H]1CCCNC1	11 µL/min/mg	4.3 µM	> 20 µM	> 40 µM	123 µL/min/mg	0.7	9.32 µM	–
O=C(c1ccc(-n2nnc3cccnc32)cn1)N(c1ncccc1Cl)[C@@H]1CCCNC1	< 8 µL/min/mg	0.71 µM	> 12.7 µM	28.8 µM	15.3 µL/min/mg	0.3	1.44 µM	Activity (Rattus norvegicus [11]): Toxic; Activity (Rattus norvegicus [13]): Non-Toxic
Cc1cncc(-c2ccc(C(=O)N(c3ncccc3Cl)[C@@H]3CCCNC3)cc2)n1	< 8 µL/min/mg	–	43.7 µM	38.2 µM	–	0.8 to 1.37	2.82 µM	Papp [14]: 10.5 ×10⁻⁶ cm/s; IC50 (Cytochrome P450 1A2): > 30 µM; fraction unbound [16]: 0.41; IC50 [9]: 59.8 µM; IC50 (Cytochrome P450 2D6): > 30 µM; Papp B→A [17]: 20 ×10⁻⁶ cm/s; IC50 (Cytochrome P450 2C9): > 30 µM; IC50 (Cytochrome P450 3A4): > 30 µM; Papp A→B [18]: 0.7 ×10⁻⁶ cm/s
